Active and inactive are the calls of the source. The calls are words filed in the database; no cut-off is given here.
Columns and labels:
[1] = tested on: MCF7; experiment: Drug metabolism in human MCF7 cells assessed as quercetin sulfate level at 30 uM after 1 hr by HPLC analysis; format: ADME, cell-based; details: mcf7, 1 h
Procedure, shortened: (§1)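 MCF-7 or HCT116 cells were seeded at 2×10^5 per well and grown 24 h at 37 °C, 5% CO2, then given 30 µM conjugate. At 1, 3, 6 and 12 h cells were PBS-washed, trypsinized, sonicated and filtered. Lysates were run on C18 HPLC (UV 340 nm). Each species is reported as a percentage of integrated peak area; peaks were identified by MALDI-TOF MS.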

[2] = tested on: HCT-116; experiment: Drug metabolism in human HCT116 cells assessed as methyl quercetin level at 30 uM after 6 hrs by HPLC analysis; format: ADME, cell-based; details: hct-116, 6 h; procedure, shortened: as §1
[3] = Metabolic stability in human HCT116 cells assessed as compound remaining at 30 uM after 1 hr by HPLC analysis; format: ADME, cell-based, HCT-116; details: read-out: Stability; procedure, shortened: as §1
[4] = tested on: MCF7; experiment: Drug metabolism in human MCF7 cells assessed as quercetin sulfate level at 30 uM after 3 hrs by HPLC analysis; format: ADME, cell-based; details: mcf7, 3 h; procedure, shortened: as §1
[5] = Metabolic stability in human MCF7 cells assessed as compound remaining at 30 uM after 6 hrs by HPLC analysis; format: ADME, cell-based; details: read-out: Stability; procedure, shortened: as §1
[6] = tested on: HCT-116; experiment: Drug metabolism in human HCT116 cells assessed as quercetin sulfate level at 30 uM after 1 hr by HPLC analysis; format: ADME, cell-based; details: hct-116, 1 h; procedure, shortened: as §1
[7] = tested on: HCT-116; experiment: Drug metabolism in human HCT116 cells assessed as methyl quercetin level at 30 uM after 3 hrs by HPLC analysis; format: ADME, cell-based; details: hct-116, 3 h; procedure, shortened: as §1
[8] = tested on: HCT-116; experiment: Drug metabolism in human HCT116 cells assessed as quercetin-glucuronide level at 30 uM after 6 hrs by HPLC analysis; format: ADME, cell-based; details: hct-116, 6 h; procedure, shortened: as §1
[9] = Half life of the compound in PBS buffer at pH 7.4 at 50 uM by HPLC analysis; format: physicochemical
Procedure, shortened: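 Compound at 50 µM in PBS pH 7.4, incubated at 37 °C. Aliquots were drawn at 0, 1, 3, 6, 12, 24, 48 and 96 h and analysed by C18 reverse-phase HPLC with an acetonitrile/0.1% formic acid gradient, detected by UV at 340 nm.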

[10] = Metabolic stability in human MCF7 cells assessed as compound remaining at 30 uM after 3 hrs by HPLC analysis; format: ADME, cell-based; details: read-out: Stability; procedure, shortened: as §1
[11] = tested on: HCT-116; experiment: Drug metabolism in human HCT116 cells assessed as methyl quercetin level at 30 uM after 1 hr by HPLC analysis; format: ADME, cell-based; details: hct-116, 1 h; procedure, shortened: as §1
[12] = tested on: MCF7; experiment: Drug metabolism in human MCF7 cells assessed as methyl quercetin level at 30 uM after 1 hr by HPLC analysis; format: ADME, cell-based; details: mcf7, 1 h; procedure, shortened: as §1
[13] = tested on: MCF7; experiment: Drug metabolism in human MCF7 cells assessed as quercetin sulfate level at 30 uM after 12 hrs by HPLC analysis; format: ADME, cell-based; details: mcf7, 12 h; procedure, shortened: as §1
[14] = tested on: MCF7; experiment: Drug metabolism in human MCF7 cells assessed as quercetin-glucuronide level at 30 uM after 1 hr by HPLC analysis; format: ADME, cell-based; details: mcf7, 1 h; procedure, shortened: as §1
[15] = tested on: MCF7; experiment: Drug metabolism in human MCF7 cells assessed as quercetin level at 30 uM after 12 hrs by HPLC analysis; format: ADME, cell-based; details: mcf7, 12 h; procedure, shortened: as §1
[16] = tested on: MCF7; experiment: Drug metabolism in human MCF7 cells assessed as methyl quercetin level at 30 uM after 12 hrs by HPLC analysis; format: ADME, cell-based; details: mcf7, 12 h; procedure, shortened: as §1
[17] = tested on: MCF7; experiment: Drug metabolism in human MCF7 cells assessed as quercetin-glucuronide level at 30 uM after 12 hrs by HPLC analysis; format: ADME, cell-based; details: mcf7, 12 h; procedure, shortened: as §1
[18] = Metabolic stability in human HCT116 cells assessed as compound remaining at 30 uM after 6 hrs by HPLC analysis; format: ADME, cell-based, HCT-116; details: read-out: Stability; procedure, shortened: as §1
[19] = tested on: MCF7; experiment: Cytotoxicity against human MCF7 cells at 1 to 100 uM after 12 hrs by MTT assay; format: functional, cell-based
Procedure, shortened: (§2)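 MCF-7 or HCT116 cells were seeded at 5×10^3 per well in DMEM with 10% FBS and grown 1 day at 37 °C, 5% CO2. Compounds in 1% DMSO were added at 1, 5, 10, 50, 100 or 250 µM. Viability was read by MTT after 12 h; each assay was done three times.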

[20] = tested on: HCT-116; experiment: Drug metabolism in human HCT116 cells assessed as quercetin-glucuronide level at 30 uM after 12 hrs by HPLC analysis; format: ADME, cell-based; details: hct-116, 12 h; procedure, shortened: as §1
[21] = tested on: HCT-116; experiment: Cytotoxicity against human HCT116 cells at 1 to 100 uM after 12 hrs by MTT assay; format: functional, cell-based; procedure, shortened: as §2
[22] = tested on: MCF7; experiment: Metabolic stability in human MCF7 cells assessed as compound remaining at 30 uM after 12 hrs by HPLC analysis; format: ADME, cell-based; details: mcf7, 12 h; procedure, shortened: as §1
[23] = Half life of the compound in DMEM cell-free cell culture medium at 50 uM by HPLC analysis; format: physicochemical
Procedure, shortened: (§3)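 Conjugates diluted from a 10 mM DMSO stock to 50 µM final in cell-free culture medium (DMEM with 10% FBS), held at 37 °C. Samples were taken at 0, 1, 3, 6, 12, 24, 48 and 96 h, vortexed, and run on C18 reverse-phase HPLC with an acetonitrile/0.1% formic acid gradient at 1 mL/min, detected by UV at 340 nm.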

[24] = Drug degradation in DMEM cell-free cell culture medium assessed as formation of quercetin at 50 uM after 1 hr by HPLC analysis; format: physicochemical; procedure, shortened: as §3
[25] = Solubility of the compound in PBS buffer at 0.5 to 300 uM; format: physicochemical
Procedure, shortened: (§4)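 DMSO stocks ([…]–10 mM) were serially diluted into PBS pH 7.4 or DMEM with 10% FBS to final 0.5, 5, 25, 50, 100, 200 µM (2% DMSO) and 300 µM (3% DMSO). Solubility was judged by forward light scattering in a laser nephelometer.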

[26] = Solubility of the compound in DMEM cell-free cell culture medium up to 100 uM; format: physicochemical; procedure, shortened: as §4
[27] = Metabolic stability in human HCT116 cells assessed as compound remaining at 30 uM after 3 hrs by HPLC analysis; format: ADME, cell-based, HCT-116; details: read-out: Stability; procedure, shortened: as §1
[28] = tested on: HCT-116; experiment: Drug metabolism in human HCT116 cells assessed as methyl quercetin level at 30 uM after 12 hrs by HPLC analysis; format: ADME, cell-based; details: hct-116, 12 h; procedure, shortened: as §1
[29] = Metabolic stability in human MCF7 cells assessed as compound remaining at 30 uM after 1 hr by HPLC analysis; format: ADME, cell-based; details: read-out: Stability; procedure, shortened: as §1
[30] = tested on: HCT-116; experiment: Drug metabolism in human HCT116 cells assessed as quercetin-glucuronide level at 30 uM after 3 hrs by HPLC analysis; format: ADME, cell-based; details: hct-116, 3 h; procedure, shortened: as §1
[31] = Metabolic stability in human HCT116 cells assessed as compound remaining at 30 uM after 12 hrs by HPLC analysis; format: ADME, cell-based, HCT-116; details: read-out: Stability; procedure, shortened: as §1

In the case of `CC(C)OC(=O)OCOc1cc(O)c2c(=O)c(O)c(-c3ccc(O)c(O)c3)oc2c1`, the Stability [1] is reported as “Stable”, the Stability [2] is reported as “Stable” and the remaining at 1 h, 30 µM [3] is reported as 65%. The Stability [4] was “Stable”, the remaining at 6 h, 30 µM [5] was 2% and the Stability [6] was “Stable”. The Stability [7] was “Stable”, the Stability [8] was “Stable” and the half-life at 50 µM [9] was greater than 96 h. For the same compound, the remaining at 3 h, 30 µM [10] was 6%, the Stability [11] was “Stable” and the Stability [12] was “Stable”. For the same compound, the Stability [13] was “Stable”, the Stability [14] was “Stable” and the Stability [15] was “Stable”. For the same compound, the Stability [16] was “Stable”, the Stability [17] was “Stable” and the remaining at 6 h, 30 µM [18] was 18%. For the same compound, the Activity [19] was “Active”, the Stability [20] was “Stable” and the Activity [21] was “Active”. The Stability [22] was “Stable”, the half-life at 50 µM [23] was 1 h and the Drug degradation [24] was “Active”. For the same compound, the solubility [25] was “Insoluble”, the solubility [26] was “soluble” and the remaining at 3 h, 30 µM [27] was 34%. For the same compound, the Stability [28] was “Stable”, the remaining at 1 h, 30 µM [29] was 51% and the Stability [30] was “Stable”. It also gave a remaining at 12 h, 30 µM [31] of 12%.
For `O=c1c(O)c(-c2ccc(O)c(O)c2)oc2cc(O)cc(O)c12` [QUERCETIN], the half-life at 50 µM [9] was 10 h, the Activity [19] was “Active” and the Activity [21] was “Active”. The half-life at 50 µM [23] was less than 0.5 h.

Reference: ChEMBL document CHEMBL2396515, “Quercetin-POC conjugates: Differential stability and bioactivity profiles between breast cancer (MCF-7) and colorectal carcinoma (HCT116) cell lines” (Bioorg Med Chem, 2013)
